How the values were obtained:
[1] = target: T1, UDP-glucuronosyltransferase 1A1 (Rattus norvegicus, UniProt Q64550); test: Inhibition of UGT1A in rat hepatocytes preincubated for 2 mins followed by UDPGA addition measured after 45 mins by HPLC analysis; type: ADME, cell-based
T1 sequence (Q64550 whole entry): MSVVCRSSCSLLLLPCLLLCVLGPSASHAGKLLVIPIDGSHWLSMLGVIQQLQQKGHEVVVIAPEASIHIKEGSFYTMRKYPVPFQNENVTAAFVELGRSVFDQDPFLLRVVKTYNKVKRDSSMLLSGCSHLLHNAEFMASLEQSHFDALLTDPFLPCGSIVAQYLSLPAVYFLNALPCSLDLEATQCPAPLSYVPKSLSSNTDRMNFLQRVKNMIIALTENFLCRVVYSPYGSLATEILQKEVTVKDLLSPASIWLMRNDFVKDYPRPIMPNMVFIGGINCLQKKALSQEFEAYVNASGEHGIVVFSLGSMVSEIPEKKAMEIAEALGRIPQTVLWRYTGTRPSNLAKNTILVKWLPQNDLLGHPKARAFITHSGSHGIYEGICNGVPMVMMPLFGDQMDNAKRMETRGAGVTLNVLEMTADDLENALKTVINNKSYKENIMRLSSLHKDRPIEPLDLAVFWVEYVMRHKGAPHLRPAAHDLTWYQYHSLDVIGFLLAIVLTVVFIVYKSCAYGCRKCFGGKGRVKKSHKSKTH
How it was run: (§1)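 Rat liver microsomes (100 µg protein/mL) were used, with alamethicin 22 µg/mL, bilirubin 10 µM and MgCl2 0.88 mM in 50 mM potassium phosphate pH 7.4, at 37 °C with shaking under minimal light. Purine or no-purine control was preincubated 2 min before UDPGA (3.5 mM) started the reaction. Reactions were stopped with ice-cold methanol containing 200 mM ascorbic acid and centrifuged. Unconjugated bilirubin and mono- and diglucuronides were quantified by gradient HPLC against bilirubin calibration curves over a 45-min time course.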

REH = test: Cytotoxicity against human REH cells assessed as reduction in cell viability […] by Alamar Blue assay; type: functional, cell-based
[2] = target: T2, UDP-glucose 6-dehydrogenase (Rattus norvegicus, UniProt O70199); test: Inhibition of UDPGDH in rat hepatocytes after 20 to 120 secs by UV/Vis spectrophotometric analysis; type: cell-based
T2 sequence (O70199 whole entry): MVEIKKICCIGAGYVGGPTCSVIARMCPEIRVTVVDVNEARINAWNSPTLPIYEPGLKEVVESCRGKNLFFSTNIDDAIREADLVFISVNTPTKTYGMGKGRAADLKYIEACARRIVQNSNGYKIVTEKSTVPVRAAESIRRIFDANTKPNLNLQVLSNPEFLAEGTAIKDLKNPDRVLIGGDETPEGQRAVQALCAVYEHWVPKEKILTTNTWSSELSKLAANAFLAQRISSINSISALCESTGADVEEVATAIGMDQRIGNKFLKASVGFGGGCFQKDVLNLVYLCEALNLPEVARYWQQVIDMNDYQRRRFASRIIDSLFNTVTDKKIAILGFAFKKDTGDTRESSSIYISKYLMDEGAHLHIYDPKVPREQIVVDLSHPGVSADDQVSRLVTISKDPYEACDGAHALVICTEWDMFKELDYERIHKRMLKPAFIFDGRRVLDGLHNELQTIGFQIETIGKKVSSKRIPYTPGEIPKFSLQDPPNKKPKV
How it was run: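 Purified UDPGDH (0.1 unit/mL) was assayed spectrophotometrically at 340 nm and 25 °C in 150 mM Gly-Gly with saturating 3 mM NAD+. UDPG was varied (0.1, 0.05, 0.025, 0.02 mM) at several inhibitor concentrations. After 2 min thermal equilibration, the initial absorbance-versus-time rate was recorded. Runs were in triplicate; averaged slopes were plotted to derive inhibition values.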

[3] = target: T1, UDP-glucuronosyltransferase 1A1; test: Inhibition of UGT1A in rat hepatocytes assessed as decrease in bilirubin diglucuronide level at 75 uM preincubated for 2 mins followed by UDPGA addition measured after 45 mins by HPLC analysis; type: ADME, cell-based; details: 0.75 h; how it was run: as §1
[4] = target: T1, UDP-glucuronosyltransferase 1A1; test: Inhibition of UGT1A in rat hepatocytes assessed as decrease in bilirubin monoglucuronide level at 75 uM preincubated for 2 mins followed by UDPGA addition measured after 45 mins by HPLC analysis; type: ADME, cell-based; details: 0.75 h; how it was run: as §1
[5] = target: T2, UDP-glucose 6-dehydrogenase; test: Inhibition of UDPGDH in rat hepatocytes assessed as decrease in bilirubin diglucuronide level at 10 uM preincubated for 2 mins followed by UDPGA addition measured after 45 mins in presence of regorafenib by HPLC analysis; type: cell-based; details: 0.75 h
[6] = target: T2, UDP-glucose 6-dehydrogenase; test: Inhibition of UDPGDH in rat hepatocytes assessed as decrease in bilirubin diglucuronide level at 10 uM after 45 mins in presence of UDPGA by HPLC analysis; type: cell-based; details: 0.75 h; how it was run: as §1
[7] = target: T2, UDP-glucose 6-dehydrogenase; test: Inhibition of UDPGDH in rat hepatocytes assessed as decrease in bilirubin diglucuronide level at 5 to 10 uM preincubated for 2 mins followed by UDPGA addition measured after 45 mins by HPLC analysis; type: cell-based; details: 0.75 h; how it was run: as §1
[8] = target: T2, UDP-glucose 6-dehydrogenase; test: Inhibition of UDPGDH in rat hepatocytes assessed as increase in unconjugated bilirubin level at 10 uM preincubated for 2 mins followed by UDPGA addition measured after 45 mins by HPLC analysis relative to control; type: cell-based; design: scale not given: the % may be the effect or the level left; details: 0.75 h; how it was run: as §1
[9] = target: T3, UDPGDH (UDP-glucose 6-dehydrogenase) (Rattus norvegicus, UniProt O70199); test: Inhibition of UDPGDH in rat hepatocytes assessed as decrease in bilirubin diglucuronide level at 10 uM preincubated for 2 mins followed by UDPGA addition measured after 45 mins by HPLC analysis relative to control; type: cell-based; details: probe bilirubin (readout: bilirubin diglucuronide level); how it was run: as §1
T3 sequence (O70199 whole entry): T2 sequence (O70199 whole entry)

[10] = target: T3, UDPGDH (UDP-glucose 6-dehydrogenase); test: Inhibition of UDPGDH in rat hepatocytes assessed as decrease in bilirubin monoglucuronide level at 10 uM preincubated for 2 mins followed by UDPGA addition measured after 45 mins by HPLC analysis relative to control; type: cell-based; details: probe bilirubin (readout: bilirubin monoglucuronide level); how it was run: as §1
[11] = target: T2, UDP-glucose 6-dehydrogenase; test: Inhibition of UDPGDH in rat hepatocytes assessed as increase in unconjugated bilirubin level at 5 uM preincubated for 2 mins followed by UDPGA addition measured after 45 mins by HPLC analysis relative to control; type: cell-based; design: scale not given: the % may be the effect or the level left; details: 0.75 h; how it was run: as §1
[12] = target: T1, UDP-glucuronosyltransferase 1A1; test: Inhibition of UGT1A in rat hepatocytes assessed as increase in unconjugated bilirubin level at 75 uM preincubated for 2 mins followed by UDPGA addition measured after 45 mins by HPLC analysis; type: ADME, cell-based; details: 0.75 h; how it was run: as §1
[13] = target: T3, UDPGDH (UDP-glucose 6-dehydrogenase); test: Inhibition of UDPGDH in rat hepatocytes assessed as decrease in bilirubin diglucuronide level at 5 uM preincubated for 2 mins followed by UDPGA addition measured after 45 mins by HPLC analysis relative to control; type: cell-based; details: probe bilirubin (readout: bilirubin diglucuronide level); how it was run: as §1
[14] = target: T2, UDP-glucose 6-dehydrogenase; test: Inhibition of UDPGDH in rat hepatocytes assessed as decrease in bilirubin monoglucuronide level at 10 uM preincubated for 2 mins followed by UDPGA addition measured after 45 mins in presence of regorafenib by HPLC analysis; type: cell-based; details: 0.75 h
[15] = target: T3, UDPGDH (UDP-glucose 6-dehydrogenase); test: Inhibition of UDPGDH in rat hepatocytes assessed as decrease in bilirubin monoglucuronide level at 5 uM preincubated for 2 mins followed by UDPGA addition measured after 45 mins by HPLC analysis relative to control; type: cell-based; details: probe bilirubin (readout: bilirubin monoglucuronide level); how it was run: as §1
[16] = target: T3, UDPGDH (UDP-glucose 6-dehydrogenase); test: Inhibition of UDPGDH in rat hepatocytes assessed as decrease in bilirubin monoglucuronide level at 50 uM preincubated for 2 mins followed by UDPGA addition measured after 45 mins by HPLC analysis relative to control; type: cell-based; details: probe bilirubin (readout: bilirubin monoglucuronide level); how it was run: as §1
[17] = target: T3, UDPGDH (UDP-glucose 6-dehydrogenase); test: Inhibition of UDPGDH in rat hepatocytes assessed as decrease in bilirubin monoglucuronide level at 25 uM preincubated for 2 mins followed by UDPGA addition measured after 45 mins by HPLC analysis relative to control; type: cell-based; details: probe bilirubin (readout: bilirubin monoglucuronide level); how it was run: as §1
[18] = target: T3, UDPGDH (UDP-glucose 6-dehydrogenase); test: Inhibition of UDPGDH in rat hepatocytes assessed as decrease in bilirubin diglucuronide level at 50 uM preincubated for 2 mins followed by UDPGA addition measured after 45 mins by HPLC analysis relative to control; type: cell-based; details: probe bilirubin (readout: bilirubin diglucuronide level); how it was run: as §1
[19] = target: T3, UDPGDH (UDP-glucose 6-dehydrogenase); test: Inhibition of UDPGDH in rat hepatocytes assessed as decrease in bilirubin diglucuronide level at 25 uM preincubated for 2 mins followed by UDPGA addition measured after 45 mins by HPLC analysis relative to control; type: cell-based; details: probe bilirubin (readout: bilirubin diglucuronide level); how it was run: as §1
[20] = target: T3, UDPGDH (UDP-glucose 6-dehydrogenase); test: Inhibition of UDPGDH in rat hepatocytes assessed as increase in unconjugated bilirubin level at 25 uM preincubated for 2 mins followed by UDPGA addition measured after 45 mins by HPLC analysis relative to control; type: cell-based; details: probe bilirubin (readout: unconjugated bilirubin level); how it was run: as §1
[21] = target: T1, UDP-glucuronosyltransferase 1A1; test: Inhibition of UGT1A in rat hepatocytes assessed as decrease in bilirubin monoglucuronide level at 10 uM after 45 mins in presence of UDPGA by HPLC analysis; type: ADME, cell-based; details: 0.75 h; how it was run: as §1
[22] = target: T4, UGT1A (UDP-glucuronosyltransferase 1A1) (Rattus norvegicus, UniProt Q64550); test: Inhibition of UGT1A in rat hepatocytes assessed as decrease in bilirubin monoglucuronide level at 10 uM preincubated for 2 mins followed by UDPGA addition measured after 45 mins by HPLC analysis relative to control; type: ADME, cell-based; details: probe bilirubin (readout: bilirubin monoglucuronide level); how it was run: as §1
T4 sequence (Q64550 whole entry): T1 sequence (Q64550 whole entry)

[23] = target: T4, UGT1A (UDP-glucuronosyltransferase 1A1); test: Inhibition of UGT1A in rat hepatocytes assessed as decrease in bilirubin diglucuronide level at 10 uM preincubated for 2 mins followed by UDPGA addition measured after 45 mins by HPLC analysis relative to control; type: ADME, cell-based; details: probe bilirubin (readout: bilirubin diglucuronide level); how it was run: as §1
[24] = target: T1, UDP-glucuronosyltransferase 1A1; test: Inhibition of UGT1A in rat hepatocytes assessed as decrease in bilirubin diglucuronide level at 10 uM after 45 mins in presence of UDPGA by HPLC analysis; type: ADME, cell-based; details: 0.75 h; how it was run: as §1

O=c1[nH]c(=S)c2nc[nH]c2[nH]1
Ki [1]: > 100 µM | IC50 (REH): > 10 µM | Ki [2]: 54 µM

O=c1[nH]c(=S)c2[nH]c(=O)[nH]c2[nH]1
inhibition (INH) [3]: Not Active | inhibition (INH) [4]: Not Active | inhibition (INH) [5]: Active | inhibition (INH) [6]: Not Active | inhibition (INH) [7]: Active | Activity [8]: 42% | inhibition at 0.75 h, 10 µM [9]: 86% | inhibition at 0.75 h, 10 µM [10]: 81% | Activity [11]: 31% | Ki [1]: > 100 µM | inhibition (INH) [12]: Not Active | IC50 (REH): > 10 µM | inhibition at 0.75 h, 5 µM [13]: 76% | Ki [2]: 7 µM | inhibition (INH) [14]: Active | inhibition at 0.75 h, 5 µM [15]: 71%

Sc1ncnc2[nH]c(Cl)nc12
IC50 (REH): 3.95 µM | Ki [2]: 163 µM

Oc1nc2c(S)ncnc2[nH]1
Ki [1]: > 100 µM | IC50 (REH): 9.91 µM | Ki [2]: 14 µM

Sc1ncnc2[nH]c(Br)nc12
IC50 (REH): 9.54 µM | Ki [2]: 192 µM

Fc1nc2c(S)ncnc2[nH]1
IC50 (REH): 4.71 µM | Ki [2]: 215 µM

COc1cccc2c1C(=O)c1c(O)c3c(c(O)c1C2=O)C[C@@](O)(C(=O)CO)C[C@@H]3O[C@H]1C[C@H](N)[C@H](O)[C@H](C)O1 [DOXORUBICIN]
IC50 (REH): 0.285 µM

Sc1ncnc2nc[nH]c12 [MERCAPTOPURINE ANHYDROUS]
inhibition (INH) [3]: Not Active | inhibition (INH) [4]: Not Active | inhibition at 0.75 h, 50 µM [16]: 28% | inhibition at 0.75 h, 25 µM [17]: 19% | inhibition (INH) [7]: Active | inhibition at 0.75 h, 50 µM [18]: 26% | Ki [1]: > 100 µM | inhibition (INH) [12]: Not Active | IC50 (REH): 2.94 µM | Ki [2]: 288 µM | inhibition at 0.75 h, 25 µM [19]: 12% | inhibition at 0.75 h, 25 µM [20]: 19%

CNC(=O)c1cc(Oc2ccc(NC(=O)Nc3ccc(Cl)c(C(F)(F)F)c3)c(F)c2)ccn1 [REGORAFENIB]
inhibition (INH) [21]: Active | inhibition at 0.75 h, 10 µM [22]: 89% | inhibition at 0.75 h, 10 µM [23]: 96% | inhibition (INH) [24]: Active

Source: ChEMBL document CHEMBL4316581, “Efforts in redesigning the antileukemic drug 6-thiopurine: decreasing toxic side effects while maintaining efficacy” (Medchemcomm, 2019)
